Screening results (PubChem)
This excerpt belongs to a sample that is enriched for hits.
HCT116 PTEN-null: growth suppression of PTEN-null HCT116, primary screen, cell-based, CellTiter-Glo | HCT116 PTEN-null viability, 60 h; hits give low values | viability, % at 10 µM | actives 1.2% (n = 140,000);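 active = viability at or below a set limit, 4 SD under the median of all tested compounds, cut at about 3.7% in these data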;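 also: PTEN knockout HCT116 line with beta catenin targeted HCT116 as companion control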
H69AR inhibit: proliferation blockers of H69AR lung cancer cells, primary screen, cell-based, human, 86K library; H69AR lung tumor viability, ATP luminescence, 72 h; hits give low values; viability, % at 10 µM; actives 6% (n = 85,000); AID 598, 2007;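 active = viability at or below 40%; inactive = viability above 40%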;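 also: multidrug resistant small cell line overexpressing MRP-1 efflux transporter; 100% = mean luminescence of untreated control wells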
HUVEC prolif 384: inhibitors of HUVEC proliferation, primary screen, cell-based, 384-well; CellTiter-Glo luminescence, 72 h; hits give low values; viability, % at 10 µM (by protocol); AID 648, 2007; actives 1.1% (n = 86,000);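 active = viability at or below 30%; inactive = viability above 30%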;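 also: 100% = median luminescence of DMSO-only cell control wells on each plate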
bCat KO growth: primary screen for growth suppressors in beta-catenin knockout HCT116 cells (colon tumor, human); HCT116 beta-catenin knockout viability, CellTiter-Glo, 60 h; hits give low values; viability, % at 10 µM; actives 1.5% (n = 140,000);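 active = viability at or under a set limit, the compound median less 4 SD, cut at about 6% in these data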;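 also: 0% = Hyamine 1622 control at 20 µM and 100% = untreated cell control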
Fibroblast inh: antiproliferative effect on LL 47 fibroblasts – human, LL 47 cells, CellTiter-Glo luminescence, primary screen; AID 719, 2007; viability, % at 10 µM; actives 1.1% (n = 85,000); LL 47 human lung fibroblast viability, ATP luminescence; hits give low values;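 active = viability at or below 50% in the single dose screen; inactive = viability above 50%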;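 also: compound exposure lasted 72 h before the ATP readout; 100% = median luminescence of untreated cell-only wells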
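Material: human LL 47 lung fibroblast cells; quantity: 1,150 cells/well; medium: IMEM plus 15% FBS; doses: 0.1% DMSO in all compound wells; timing: overnight attachment after seeding, then 72 h compound exposure at 37 °C; detection: CellTiter-Glo luminescence; measure: % viability of median cell-only signal; controls: cell-only wells, no compound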
Numbers without * were called inactive; . = not tested or not shown.

SMILES | HCT116 PTEN-null | H69AR inhibit | HUVEC prolif 384 | bCat KO growth | Fibroblast inh
CC(C)CCN1CN(S(=O)(=O)c2cccs2)c2nc3ccccc3nc21 | 67 | 37* | 80 | 80 | 94
O=C(CC1S/C(=N\S(=O)(=O)c2ccccc2)N(c2ccccc2)C1=O)Nc1ccc(F)cc1 (centres undefined) | 97 | . | . | 97 | .
CC(C)(C)C1CCc2c(sc(NC(=O)c3ccco3)c2C(N)=O)C1 (centres undefined) | 51 | 39* | 75 | 41 | 59
O=C(O)c1ccc(Cl)c(S(=O)(=O)NCc2ccco2)c1 | 102 | 91 | 106 | 99 | 98
C=CCn1c(SCC(=O)Nc2cccc3ccccc23)nc(O)c(CC)c1=O | 88 | 68 | 81 | 91 | 96
NCCn1c(-c2ccccc2)cc(C(=O)O)c1-c1ccccc1F | 90 | . | . | 81 | .
COc1cc(C(=O)OCC(=O)Nc2c(F)c(F)c(F)c(F)c2F)cc(OC)c1OC | 97 | 94 | 97 | 88 | 110
O=C(CN1CCN(Cc2ccc(Cl)cc2)CC1)N/N=C/c1ccncc1 | 98 | . | . | 93 | .
Cc1cc(C)c(C)c(S(=O)(=O)Nc2ccccc2C(=O)NCCCn2ccnc2)c1C | 92 | . | 70 | 78 | 79
COc1ccc(CCn2c(SCC(=O)Nc3cc(C)on3)nc3ccccc3c2=O)cc1OC | 71 | 33* | 68 | 75 | 103
CN(Cc1ccccc1)c1ccc2nnc(-c3ccccc3)n2n1 | 63 | . | . | 68 | .
COc1ccc(CN(C(C)=O)c2cccc(C)c2C)cc1 | 37 | 19* | 58 | 35 | 82
CCCCCCC(=O)N(O)C1CC(=O)N(c2ccc(Br)cc2)C1=O (centres undefined) | 80 | 33* | 82 | 78 | 81
COc1ccc2c(c1)-c1nc(NC(=O)c3ccco3)sc1CC2 | 86 | 39* | 100 | 96 | 106
C=CCn1c(C)cc(C(=O)Cn2ncc(Cl)c(Cl)c2=O)c1C | 1.4* | . | . | 1.7* | .
COc1ccc(-c2cc(C(=O)Nc3c(C)nn(Cc4ccccc4Cl)c3C)no2)cc1 | 65 | 33* | 88 | 62 | 90
CCc1c(C)nc(Nc2nc(C)c3cc(OC)ccc3n2)[nH]c1=O | 53 | 28* | 84 | 48 | 89
CCOC(=O)C(C)Sc1nc(-c2cccs2)ccc1C#N (centres undefined) | 20 | 4.0* | 53 | 18 | 77
Cc1ccc([N+](=O)[O-])cc1NC(=O)c1ccc(-c2ccccc2)cc1 | 69 | . | . | 72 | .
CCOc1cc(/C=C2\C(=O)N(c3cccc(C(F)(F)F)c3)C(=O)c3ccccc32)ccc1O | 86 | . | . | 79 | .
Cc1ccccc1-c1noc(-c2ccc(Cl)cc2)n1 | 77 | 91 | 97 | 67 | 99
COc1cc(-c2nnc(COc3ccc4cc(Br)ccc4c3)o2)cc(OC)c1OC | 72 | 24* | 46 | 61 | .
COc1ccccc1N1C(=O)CC(Nc2ccc(N3CCOCC3)cc2)C1=O (centres undefined) | 85 | 95 | 90 | 97 | 96
Cc1cc(NC2CCCCC2)nc(NCc2ccccc2)n1 | 3.2* | . | . | 2.6* | .
COc1ccc(N2CCN(Cc3nc(N)nc(Nc4ccccc4OC)n3)CC2)cc1 | 96 | 7.7* | 98 | 86 | 103
SMILES | HCT116 PTEN-null | H69AR inhibit | HUVEC prolif 384 | bCat KO growth | Fibroblast inh
CS(=O)(=O)N(CC(=O)Nc1ccc2c(c1)OCO2)c1ccc(Cl)cc1 | 91 | 93 | 106 | 95 | 98
Cc1ccc(Nc2cc(C)nn2-c2nc(C)cc(C)n2)cc1 | 27 | 14* | 81 | 21 | 89
C=CCNc1nc(-c2ccccn2)nnc1-c1ccccc1 | 15 | 40 | 12* | 14 | 14*
Cn1c(C(=O)OCC(=O)NCc2cccs2)cc2sccc21 | 88 | 89 | 74 | 92 | 101
CCCCNc1ncnc2c1cnn2-c1ccc(Cl)cc1 | 23 | 19* | 60 | 19 | 59
COc1cccc(C2SCC(=O)N2c2ccc(Br)cc2)c1OC (centres undefined) | 91 | . | . | 82 | .
Cc1ccc(CC(NC(=O)c2ccccc2)C(=O)N2CCCC2C(=O)O)cc1 (centres undefined) | 22 | 92 | 97 | 27 | 113
CCSCCc1nnc(NC(=O)Nc2cccc(C(F)(F)F)c2)s1 | 3.7* | . | . | 4.5* | .
CCc1nc2ccccc2c(=O)n1NC(=O)c1c(O)c2cccc3c2n(c1=O)CCC3 | 75 | 26* | 95 | 71 | 95
O=C(CSc1nnc(-c2cccc(S(=O)(=O)N3CCCCC3)c2)o1)NCCC1=CCCCC1 | 82 | 61 | 80 | 100 | 108
CCOC(=O)c1ccc(S(=O)(=O)N2CCNCC2)cc1 | 100 | 88 | 91 | 90 | 94
CCSc1nc(-c2ccc(OC)cc2)n(-c2nc3ccccc3s2)n1 | 77 | 84 | 98 | 75 | 94
COc1cc2c(cc1NC(=O)CSc1nnc(Cc3cccs3)n1C)oc1ccccc12 | 95 | 3.9* | 58 | 87 | 94
CC(=O)c1c(C)oc2c1C(=O)c1ccccc1C2=O | 1.9* | . | . | 2.6* | .
O=S(=O)(c1ccc2c(c1)OCO2)N1CCN(c2nnnn2-c2ccccc2)CC1 | 90 | 89 | 93 | 93 | 94
CCN1CCN(CC(=O)Nc2sc3c(c2C#N)CCC(C)C3)CC1 (centres undefined) | 1.5* | 32* | 79 | 1.4* | 92
Nn1c(SCc2ccccc2)nnc1-c1ccccn1 | 103 | 96 | 101 | 88 | 108
Cc1[nH][nH]c(=O)c1C(c1ccc(-c2ccc(Cl)c(Cl)c2)o1)c1c(C)[nH][nH]c1=O | 43 | 30* | 38 | 49 | 69
COc1ccc(-n2c(=O)[nH]cc(C(=O)Nc3ccc4c(c3)OCCO4)c2=O)cc1 | 100 | 103 | 91 | 105 | 118
CN1C2C=C3C(C#N)=C(N)C(C#N)(C#N)[C@H](c4c(F)cccc4F)[C@H]3C1CC2 (some centres undefined) | 62 | 18* | 93 | 52 | 97
Cc1ccc(N=C2C(=S)N(c3ccc(C)cc3)C(=N)N2/N=C/c2ccc(Cl)cc2)cc1 | 90 | 2.7* | 75 | 87 | 85
COc1ccc(Cl)c(N2CCN(CCCNC(=O)Nc3ccc(C)cc3)CC2)c1 | 25 | 90 | 10* | 21 | 93
Clc1ccc(-n2ncc3c(N4CCCCCC4)ncnc32)cc1 | 98 | 79 | 87 | 91 | 103
COc1ccccc1NC(=O)Cn1c(=O)oc2ccccc21 | 81 | 108 | 88 | 83 | 96
COc1ccc(CCC(=O)N2CCN(S(=O)(=O)c3ccc4ccccc4c3)CC2)cc1 | 82 | 54 | 96 | 84 | 96
SMILES | HCT116 PTEN-null | H69AR inhibit | HUVEC prolif 384 | bCat KO growth | Fibroblast inh
CCCn1c(NC(=O)c2cccc(S(=O)(=O)N3CCCC3)c2)nc2ccccc21 | 2.0* | 17* | 52 | 2.9* | 53
CN(C)CCCn1c(SCC(=O)Nc2sc3c(c2C#N)CCCC3)nnc1-c1ccncc1 | 98 | . | . | 96 | .
Cc1cccc(C)c1NCc1nnc(SCC(=O)Nc2nc(-c3ccccc3)cs2)n1-c1ccccc1 | 57 | . | . | 54 | .
Cc1cccc(C=Nc2ccccc2C(N)=O)c1 | 24 | 23* | 63 | 22 | 58
CC(C)(C)N1C(=O)Cc2c1nc(N)c1c(N)nc(N3CCCCC3CO)c(C#N)c21 (centres undefined) | 86 | 20* | 74 | 74 | 88
CC1(C)CC(=O)C2=C(C1)N(c1ccccc1)C(N)=C(C#N)C2c1cccnc1 (centres undefined) | 85 | 35* | 93 | 93 | 86
